Measurements: ChEMBL document CHEMBL5712901, “DOT1L inhibition blocks multiple myeloma cell proliferation by suppressing IRF4-MYC signaling” (2019)
Activity calls are given as the source filed them. The calls are words filed in the database; no cut-off is given here.

Tests used:
[1] = system: KMS-12-BM; assay: Antiproliferative activity against human KMS-12-BM cells treated 3 days at 1 uM; format: functional, cell-based; conditions: time 3.0 day
In short: (§1)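 Cell lines in 6-well plates, 2 × 10^4 to 8 × 10^5 cells/well, exposed to DOT1L inhibitor at 0.25-1 μM or DMSO, with medium and drug refreshed every 3 days. Viability read with Cell Counting Kit-8 on a microplate reader. Values normalized to untreated cells; mean of 3 replications ± SEM.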

[2] = system: MM1.S; assay: Antiproliferative activity against human MM1.S cells treated 3 days at 1 uM; format: functional, cell-based; conditions: time 3.0 day; in short: as §1
[3] = system: KMS-12-PE; assay: Antiproliferative activity against human KMS-12-PE cells treated 3 days at 1 uM; format: functional, cell-based; conditions: time 3.0 day; in short: as §1
[4] = system: U-266; assay: Antiproliferative activity against human U-266 cells treated 3 days at 1 uM; format: functional, cell-based; conditions: time 3.0 day; in short: as §1
[5] = system: RPMI-8226; assay: Induction of cell cycle arrest in human RPMI-8226 cells assessed as increase in accumulation of cells at G1 phase at 1 uM for 6 days; format: functional, cell-based; conditions: time 6.0 day
In short: (§2)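 Flow cytometric cell cycle analysis of RPMI-8226 and MM.1S cells treated with 1 μM DOT1L inhibitor or DMSO for 6 days. Sub-G1, G0-G1 and S phase populations scored. Summary is from 3 replications, mean ± SEM.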

[6] = system: RPMI-8226; assay: Induction of cell cycle arrest in human RPMI-8226 cells assessed as increase in accumulation of cells at G0 phase at 1 uM for 6 days; format: functional, cell-based; conditions: time 6.0 day; in short: as §2
[7] = system: MM1.S; assay: Induction of cell cycle arrest in human MM1.S cells assessed as increase in accumulation of cells at G1 phase at 1 uM for 6 days; format: functional, cell-based; conditions: time 6.0 day; in short: as §2
[8] = system: MM1.S; assay: Induction of cell cycle arrest in human MM1.S cells assessed as increase in accumulation of cells at G0 phase at 1 uM for 6 days; format: functional, cell-based; conditions: time 6.0 day; in short: as §2
[9] = system: RPMI-8226; assay: Induction of apoptosis in human RPMI-8226 cells assessed as viable cells at 1 uM for 6 days by annexin-V based propidium iodide staining based flow cytometric analysis (reference value: 79.67%); format: functional; conditions: RPMI-8226, 144 h, time 6 day, read-out: Activity
[10] = system: RPMI-8226; assay: Induction of apoptosis in human RPMI-8226 cells assessed as late apoptotic cells at 1 uM for 6 days by annexin-V based propidium iodide staining based flow cytometric analysis (reference value: 10.5%); format: functional; conditions: time 6 day
[11] = system: RPMI-8226; assay: Induction of apoptosis in human RPMI-8226 cells assessed as necrotic cells at 1 uM for 6 days by annexin-V based propidium iodide staining based flow cytometric analysis (reference value: 3.61%); format: functional; conditions: time 6 day
[12] = system: MM1.S; assay: Induction of apoptosis in human MM1.S cells assessed as viable cells at 1 uM for 6 days by annexin-V based propidium iodide staining based flow cytometric analysis (reference value: 80.4%); format: functional; conditions: 144 h, time 6 day, read-out: Activity
[13] = system: MM1.S; assay: Induction of apoptosis in human MM1.S cells assessed as early apoptotic cells at 1 uM for 6 days by annexin-V based propidium iodide staining based flow cytometric analysis (reference value: 14.6%); format: functional; conditions: time 6 day
[14] = system: MM1.S; assay: Induction of apoptosis in human MM1.S cells assessed as necrotic cells at 1 uM for 6 days by annexin-V based propidium iodide staining based flow cytometric analysis (reference value: 0.16%); format: functional; conditions: time 6 day
[15] = system: RPMI-8226; assay: Induction of apoptosis in human RPMI-8226 cells assessed as necrotic cells at 1 uM for 6 days by annexin-V based propidium iodide staining based flow cytometric analysis (reference value: 3.92%); format: functional; conditions: time 6 day
[16] = system: RPMI-8226; assay: Induction of apoptosis in human RPMI-8226 cells assessed as viable cells at 1 uM for 3 days by annexin-V based propidium iodide staining based flow cytometric analysis (reference value: 91.2%); format: functional; conditions: RPMI-8226, 72 h, time 3 day, read-out: Activity
[17] = system: RPMI-8226; assay: Induction of apoptosis in human RPMI-8226 cells assessed as late apoptotic cells at 1 uM for 3 days by annexin-V based propidium iodide staining based flow cytometric analysis (reference value: 2.43%); format: functional; conditions: time 3 day
[18] = system: RPMI-8226; assay: Effect on human RPMI-8226 cells assessed as change in PRDM1 mRNA level at 1 uM for 3 days by ChIP-qPCR analysis; format: functional, cell-based; conditions: time 3.0 day
In short: (§3)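 ChIP-qPCR for H3K79me2 at IRF4-MYC signaling genes after 1 μM inhibitor or DMSO for 3 days. Signal normalized to input DNA. An intergenic region 28 kb upstream of KLF2 served as negative control. Mean of 3 replications ± SEM.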

[19] = system: MM1.S; assay: Effect on human MM1.S cells assessed as change in Myc mRNA level at 1 uM for 3 days by ChIP-qPCR analysis; format: functional, cell-based; conditions: time 3.0 day; in short: as §3
[20] = system: MM1.S; assay: Upregulation of IFN in human MM1.S cells assessed as increase in IFITM1 gene at 1 uM for 6 days by qRT-PCR analysis; format: functional, cell-based; conditions: time 6.0 day
[21] = system: KMS-12-PE; assay: Effect on human KMS-12-PE cells assessed as change in MYC mRNA level by qRT-PCR analysis; format: functional, cell-based
In short: (§4)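 Basal MYC and IRF4 mRNA in untreated cells measured by qRT-PCR. Normalized to ACTB; mean of 3 replications ± SEM.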

[22] = system: KMS-12-PE; assay: Effect on human KMS-12-PE cells assessed as change in IRF4 mRNA level by qRT-PCR analysis; format: functional, cell-based; in short: as §4
[23] = system: KMS-12-BM; assay: Effect on human KMS-12-BM cells assessed as change in MYC mRNA level by qRT-PCR analysis; format: functional, cell-based; in short: as §4
[24] = system: KMS-12-BM; assay: Effect on human KMS-12-BM cells assessed as decrease in MYC mRNA level at 1 uM for 6 days by qRT-PCR analysis; format: functional, cell-based; conditions: time 6.0 day
In short: (§5)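 qRT-PCR of MYC and IRF4 after 1 μM DOT1L inhibitor for 6 days. Normalized to ACTB; mean of 3 replications ± SEM.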

[25] = system: KMS-12-PE; assay: Effect on human KMS-12-PE cells assessed as decrease in MYC mRNA level at 1 uM for 6 days by qRT-PCR analysis; format: functional, cell-based; conditions: time 6.0 day; in short: as §5
[26] = system: MM1.S; assay: Upregulation of IFN in human MM1.S cells assessed as increase in IFIT1 gene at 1 uM for 6 days by qRT-PCR analysis; conditions: time 6.0 day
[27] = system: MM1.S; assay: Upregulation of IFN in human MM1.S cells assessed as increase in ISG15 gene at 1 uM for 6 days by qRT-PCR analysis; conditions: time 6.0 day
[28] = system: MM1.S; assay: Upregulation of IFN in human MM1.S cells assessed as increase in IFITM1 gene at 1 uM for 6 days by qRT-PCR analysis; conditions: time 6.0 day
[29] = system: RPMI-8226; assay: Upregulation of IFN in human RPMI-8226 cells assessed as increase in IFI44 gene at 1 uM for 6 days by qRT-PCR analysis; conditions: time 6.0 day
[30] = system: RPMI-8226; assay: Upregulation of IFN in human RPMI-8226 cells assessed as increase in IFIT1 gene at 1 uM for 6 days by qRT-PCR analysis; conditions: time 6.0 day
[31] = system: RPMI-8226; assay: Upregulation of IFN in human RPMI-8226 cells assessed as increase in ISG15 gene at 1 uM for 6 days by qRT-PCR analysis; conditions: time 6.0 day

SMILES	Activity [1]	Activity [2]	Activity [3]	Activity [4]	Activity [5]	Activity [6]	Activity [7]	Activity [8]	viability at 1 µM [9]	Activity [10]	Activity [11]	viability at 1 µM [12]	Activity [13]	Activity [14]	Activity [15]	viability at 1 µM [16]	Activity [17]	Activity [18]	Activity [19]	Activity [20]	also measured
CC(C)N(C[C@H]1O[C@@H](n2cnc3c(N)ncnc32)[C@H](O)[C@@H]1O)[C@H]1C[C@@H](CCc2nc3cc(C(C)(C)C)ccc3[nH]2)C1 [PINOMETOSTAT]	Active	Active	inactive	inactive	Active	Active	Active	Active	50.2%	18.3%	9.09%	67.5%	21.1%	0.05%	3.98%	76.6%	9.83%	Active	Active	Active	Activity [21]: Active; Activity [22]: Active; Activity [23]: Active; Activity [24]: Active; Activity [25]: Active; Activity [26]: Active; Activity [27]: Active; Activity [28]: Active; Activity [29]: Active; Activity [30]: Active; Activity [31]: Active
CC(C)N(CCCNC(=O)Nc1ccc(C(C)(C)C)cc1)C[C@H]1O[C@@H](n2cc(Br)c3c(N)ncnc32)[C@H](O)[C@@H]1O	Active	Active	inactive	inactive	Active	Active	Active	Active	66.9%	12.9%	8.1%	67.9%	20.2%	0.21%	4.83%	77.8%	8.85%	Active	Active	Active	Activity [21]: Active; Activity [22]: Active; Activity [23]: Active; Activity [24]: Active; Activity [25]: Active; Activity [26]: Active; Activity [27]: Active; Activity [28]: Active; Activity [29]: Active; Activity [30]: Active; Activity [31]: Active
